High-throughput results from PubChem.
Hsp70 activator: switches on Hsp70 transcription. HeLa Hsp70 promoter luciferase reporter, luminescence; scaled: vehicle 0, proteasome-inhibitor control 100%. activation, % at 10 µM. 0.04% of 200,000 active. AID 1203;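 active means activation above the mean across all tested compounds plus 3 SD, cutoff set per campaign, cut at about 5.5% in these data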
S1P3 antagonist: antagonists of human S1P3 receptor. Q99500. CHO S1P3 NFAT-BLA reporter, FRET fluorescence, antagonist mode. inhibition, % at 4.98 µM. 0.27% of 170,000 active. AID 485;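 active means inhibition above the plate cutoff, the mean inhibition of test wells on that plate plus 3 SD, cut at about 28% in these data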;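 further: cells challenged with S1P at its EC80 of 0.8 µM; blue over green emission ratio from cleaved BLA substrate after 4 h stimulation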
Mdm2 ligase inh: inhibitors of human Mdm2 E3 ubiquitin ligase | AID 1230 | 0.11% of 210,000 active | cell-based MDM2 ubiquitination luciferase reporter, 2 h; 0 = plate control, 100 = twice control, blank-subtracted | signal enhancement, % at 5 µM;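 active means signal enhancement of 30% or more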;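 further: luminescence tracks abundance of the self-degrading MDM2-luciferase fusion protein; higher signal means inhibition of MDM2 E3 ligase activity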
Target sequence (Q00987 whole entry, looked up, the tested form may be a part): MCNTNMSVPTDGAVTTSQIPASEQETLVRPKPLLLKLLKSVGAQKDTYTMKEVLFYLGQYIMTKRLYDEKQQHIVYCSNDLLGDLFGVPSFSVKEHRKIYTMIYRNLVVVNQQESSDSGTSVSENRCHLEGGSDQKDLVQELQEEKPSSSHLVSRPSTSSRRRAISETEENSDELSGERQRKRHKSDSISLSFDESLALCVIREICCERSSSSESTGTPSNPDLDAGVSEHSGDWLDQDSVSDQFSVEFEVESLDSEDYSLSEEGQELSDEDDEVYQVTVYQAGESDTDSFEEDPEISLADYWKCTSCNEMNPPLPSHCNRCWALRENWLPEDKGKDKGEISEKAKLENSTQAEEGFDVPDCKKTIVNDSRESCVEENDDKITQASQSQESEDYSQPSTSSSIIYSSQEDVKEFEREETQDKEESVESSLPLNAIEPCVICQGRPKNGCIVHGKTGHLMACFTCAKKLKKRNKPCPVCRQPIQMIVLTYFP
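Assay system: stable mammalian line carrying autodegrading MDM2–luciferase fusion reporter; amount: 2000 cells seeded into each well; buffer or medium: DMEM; benchmarks: plate control and blank wells; signal: luciferase luminescence; timing: 2 h compound exposure at 37 °C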
CHOP inh: blocks CHOP induction under ER stress; CHO-K1 CHOP-promoter luciferase, tunicamycin-induced, 15-18 h; inhibition, % at 10 µM; 3.8% of 220,000 active; AID 2732;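 active means compounds that reduced the stress-induced luciferase reporter signal by more than about 70% of percent inhibition, limit read from the data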
Large screens that a line does not name were inactive; ! = a repeat was not active. Compounds with a hit are over-represented: about 4% of the library has one in this group of screens.

CN(CCOCCOc1ccc2ccccc2c1)Cc1ccccc1	CHOP inh 71 (no result: S1P3 antagonist)
O=C(CCCSc1nc2ccccc2c(=O)[nH]1)c1ccc(F)cc1	CHOP inh 79
CCC(=O)Nc1cccc(-c2nc3ccccc3c(=O)o2)c1	none
CC(/C=N/n1c(-c2cc(C)[nH]n2)n[nH]c1=S)=C\c1ccco1	none (no result: Hsp70 activator)
Cc1ccc(-c2cc(C(F)F)nc(NCc3cccnc3)n2)cc1	CHOP inh 76 (no result: S1P3 antagonist)
CCC(CC)NC(=O)COC(=O)c1ccc(OCC(=O)Nc2ccccc2OC)c(OC)c1	CHOP inh 82.4 (no result: S1P3 antagonist)
Cc1ccc2nc(NC(=O)CSCC(=O)OCC(=O)c3ccccc3)sc2c1	CHOP inh 71
CCOC(=O)C1CCC(CN(Cc2ccccc2C)S(=O)(=O)c2ccc([N+](=O)[O-])cc2)CC1 (stereo unspecified)	none
CCN(C(=O)c1ccc2c(Cl)c3c(nc2c1)CCC3)c1cccc(C)c1	none (no result: Mdm2 ligase inh)
C1CCc2c(nc3nnnn3c2NC2CCCC2)C1	none (no result: S1P3 antagonist)
COc1ccccc1Nc1nc(N)nc(CN2CCN(Cc3ccccc3)CC2)n1	none
Cc1nc(-c2ccc(C#N)cc2)cs1	none (no result: Hsp70 activator)
O=c1c(-c2ccc(O)cc2)coc2cc(O)cc(O)c12	none (no result: Hsp70 activator, S1P3 antagonist)
Cc1cccc(-n2ncc3c(N4CCC5(CC4)OCCO5)ncnc32)c1	none (no result: Hsp70 activator)
CCCN1C(=O)/C(=C/c2c(NCCCOCC)nc3c(C)cccn3c2=O)SC1=S	CHOP inh 76 (no result: S1P3 antagonist)
CC(C)NC(=O)c1cnc(N2CCN(c3ccccn3)CC2)c2ccccc12	none
Cc1nc(SCc2ccc(OCCC(C)C)cc2)n[nH]1	none
O=C(Nc1cccc(S(=O)(=O)Nc2ccc(Cl)cc2)c1)c1cc2c(s1)CCCC2	CHOP inh 75.9
COc1ccc(NC(=O)NCCCN2CCN(c3cc(C)ccc3C)CC2)cc1	CHOP inh 72
Cc1ccc(-c2n[nH]c(=S)n2/N=C/C=C\c2ccccc2[N+](=O)[O-])cc1	CHOP inh 91 (no result: S1P3 antagonist)
O=C(N/N=C/c1cc(Cl)cc(Cl)c1O)c1ccncc1	CHOP inh 75 (no result: Hsp70 activator)
Cc1ccc(-c2nc(C#N)c(NCC3CCCO3)o2)cc1 (stereo unspecified)	none
CCS(=O)(=O)N1CCC(C(=O)NCc2ccc(OC)cc2)CC1	none
COc1ccc2[nH]c(=O)c(CN(Cc3ccc(C)cc3)Cc3nnnn3CC3CCCO3)cc2c1 (stereo unspecified)	none
Cc1ccc(S(=O)(=O)N/N=C2/CCCCC2C2CCCCC2)cc1[N+](=O)[O-] (stereo unspecified)	CHOP inh 79.2
Cc1ccccc1-c1nc(CN2CCC(C(=O)NCCC3=CCCCC3)CC2)c(C)o1	CHOP inh 71
CCCn1cnc2c(c1=O)c1nc3ccccc3nc1n2CCc1ccccc1	CHOP inh 73
O=C(O)c1ccc(COc2ccccc2Cl)cc1	none
O=C(c1ccccc1)C(CCC(CN1CCOCC1)C(=O)c1ccccc1)CN1CCOCC1 (stereo unspecified)	CHOP inh 97.9 (no result: S1P3 antagonist)
Cc1ccc(NC(=O)Cn2c(-c3ccc(F)cc3)cnc2SCC(=O)Nc2c(C)cccc2C)cc1	CHOP inh 81
Cc1onc(-c2ccccc2)c1C(=O)Nc1nnc(COc2ccc(Cl)cc2)s1	CHOP inh 89
COc1cccc(-c2csc(N3CCN(C(=S)Nc4ccccc4)CC3)n2)c1	none (no result: S1P3 antagonist)
Cc1ccccc1Cn1c(=N)n(CC(=O)c2ccc([N+](=O)[O-])cc2)c2ccccc21	CHOP inh 83.5
N#CC(=NCc1cccnc1)C1=C(O)c2ccccc2C1=O	none (no result: Hsp70 activator)
O=C(O)c1ccc2c(c1)C(=O)N(c1cc(C(=O)O)ccc1Br)C2=O	none
Cc1ccc2nc(NC(=O)c3ccc4c(c3)OCO4)sc2c1	CHOP inh 93 (no result: S1P3 antagonist)
Fc1ccc2[nH]c3c(N4CCc5ccccc5C4)ncnc3c2c1	CHOP inh 73.2 (no result: Hsp70 activator)
Cc1cccc(N/C(N)=N/c2nc(C(F)(F)F)cc(C(F)(F)F)n2)c1	none
CSc1ccccc1NC(=O)Nc1cccc(Cl)c1Cl	CHOP inh 88 (no result: S1P3 antagonist)
O=C(COc1ccc(Cl)cc1)NCCSCc1ccccc1Cl	none
O=C(CN(Cc1ccc2c(c1)OCO2)C(=O)CSc1nc2ccccc2o1)NC1CCCCC1	none
